These results are taken from article PMC10053325 (Cell chemical biology, 2020).

In series [1] the test system is isogenic HCT116 R361H cells. Nature of the series: Colony formation assay. The note with it: TGF-β 10 ng/mL, Ro-31-8220 1 μM, Go-6983 10 μM, 15-day treatment. The series is classed as cell-based, human. The method in brief: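 Single-cell suspensions seeded at 1,000 to 2,000 cells/well in 6-well plates, treated next day with TGF-β, test compound, or the combination. Agent-containing medium renewed every 3 days for 15 days. Colonies stained with crystal violet and colony area quantified from images. Mean ± SD, three independent experiments; Student's t-test.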

The target in series [2] is T1, SMAD4^R361H-SMAD3 PPI (Homo sapiens, UniProt Q13485, R361H). Put plainly: TR-FRET assay for SMAD4^R361H/SMAD3 PPI in HEK293T cell lysate. It is filed as binding. The note with it: primary screening, compounds 20 μM. For orientation: Time-resolved FRET reads energy transfer from a long-lived donor to a nearby acceptor.
Target sequence in this assay (P84022 whole entry partner, one chain of several): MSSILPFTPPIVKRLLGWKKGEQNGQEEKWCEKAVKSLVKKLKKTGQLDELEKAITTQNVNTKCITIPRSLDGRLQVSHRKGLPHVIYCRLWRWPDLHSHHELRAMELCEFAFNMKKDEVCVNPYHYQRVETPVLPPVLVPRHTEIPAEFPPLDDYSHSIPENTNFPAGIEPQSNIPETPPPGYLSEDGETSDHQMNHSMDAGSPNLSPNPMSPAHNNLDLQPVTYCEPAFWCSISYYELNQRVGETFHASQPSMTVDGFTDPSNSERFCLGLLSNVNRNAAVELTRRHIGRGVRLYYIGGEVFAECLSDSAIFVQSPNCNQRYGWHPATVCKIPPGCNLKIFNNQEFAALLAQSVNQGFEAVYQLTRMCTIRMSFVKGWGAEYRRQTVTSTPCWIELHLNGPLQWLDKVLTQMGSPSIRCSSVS
A further series concerns the target SMAD4^D351H/SMAD3 PPI (Homo sapiens, UniProt Q13485, D351H). Nature of the series: GST pull-down assay of GST-SMAD4-D351H with VF-SMAD3 in cell lysate. It is filed as binding. The note with it: versus DMSO control. In short, it runs like this:
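HEK293T cells co-transfected with Venus-flag-SMAD3 and mutant GST-SMAD4 and lysed after 48 h in 0.5% Triton X-100 buffer (20 mM Tris-HCl, 150 mM NaCl, 5% glycerol, 2 mM EDTA). Lysate incubated with test compound 3 h rotating at 4°C, then glutathione beads 2 h at 4°C. Beads washed three times, boiled in SDS buffer, and bound SMAD3 detected by western blot.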

Series [3] has as its target SMAD4^R361H interaction with R-SMADs (Homo sapiens, UniProt Q13485, R361H). Put plainly: R-SMADs selectivity profiling by TR-FRET. The series is classed as binding. As to conditions: dose-response AUC; SMAD1/2/3/5/8.
For series [4], the system named is isogenic HCT116 R361H cells. Nature of the series: Flow cytometry-based cell-cycle analysis. Also on record: species or system human. The note with it: TGF-β 10 ng/mL, Ro-31-8220 1 μM, Go-6983 10 μM. The method in brief: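 Cells serum-starved 24 h, then placed in 10% FBS medium with TGF-β (10 ng/mL) and/or test compound for 24 h. Fixed in 70% ethanol overnight at 4°C, RNase-treated (1 mg/ml, 30 min, 37°C), stained with 40 μg/ml PI for 30 min. 5,000 cells per sample analysed by flow cytometry; % G1/S given as mean ± SD of three independent experiments.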
Background: Flow cytometry measures light scatter and fluorescence of single cells or particles in a stream.

Series [5] has as its system isogenic HCT116 cells (SMAD4 WT, null, R361H). Put plainly: Cell viability assay. It is filed as cell-based, human. The method in brief: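 Isogenic HCT116 WT, SMAD4-null and R361H cells given TGF-β (10 ng/mL), test compound, or both; vehicle/DMSO controls. CellTiter-Blue added and incubated at 37°C. Fluorescence read at Ex 545/Em 615 nm, medium-only blank subtracted, normalized to untreated controls (% C). Mean ± SD of three independent experiments; Student's t-test.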

Series [6] addresses T1, SMAD4^R361H-SMAD3 PPI. Nature of the series: Endogenous co-immunoprecipitation of SMAD4 complex in RCM-1 cells. It is filed as cell-based. As to conditions: 10 μM for 8 h, endogenous proteins. The method in brief: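 RCM-1 cells in 100 mm dishes exposed to 10 μM test compound or DMSO for 8 h, then lysed in PBS by sonication. About 1.5 mg total protein per IP incubated with antibody overnight at 4 °C, then with protein […] agarose beads 4 h at 4 °C. Beads washed four times in PBS; eluates probed for SMAD3 by western blot.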
Target sequence in this assay (P84022 2-425 partner limits assumed, one chain of several): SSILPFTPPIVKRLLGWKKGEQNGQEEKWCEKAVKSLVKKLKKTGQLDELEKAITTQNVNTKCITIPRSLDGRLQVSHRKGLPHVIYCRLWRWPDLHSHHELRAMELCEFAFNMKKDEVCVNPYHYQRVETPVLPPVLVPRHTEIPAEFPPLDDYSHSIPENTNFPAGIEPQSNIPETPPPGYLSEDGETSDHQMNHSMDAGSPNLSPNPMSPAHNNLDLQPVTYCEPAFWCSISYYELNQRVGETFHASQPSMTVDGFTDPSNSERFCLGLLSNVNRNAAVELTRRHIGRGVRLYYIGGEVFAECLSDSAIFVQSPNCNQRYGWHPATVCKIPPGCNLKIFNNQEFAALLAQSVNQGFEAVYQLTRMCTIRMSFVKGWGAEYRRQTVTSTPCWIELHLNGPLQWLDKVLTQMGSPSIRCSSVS

Series [7] deals with isogenic HCT116 cells (SMAD4 R361H, null). Put plainly: Western blot of TGF-β-induced p15, p21, N-cadherin and Vimentin proteins. It is filed as cell-based, human. The note with it: R361H mutant cells, TGF-β 10 ng/mL, compound 1 μM. The method in brief:
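Isogenic HCT116 SMAD4-null or R361H cells treated with TGF-β (10 ng/mL) and/or test compound (1 μM). Lysates run on 10% SDS-PAGE and transferred to nitrocellulose (100 V, 2 h, 4°C). Membranes blocked 1 h in 5% milk/TBST, probed overnight at 4°C, and developed by chemiluminescence. Representative of three independent experiments.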

Series [8] deals with SMAD4/SMAD3 transcriptional activity (SBE-luc). Nature of the series: SBE-driven luciferase reporter assay. It is filed as cell-based, human. As to conditions: isogenic HCT116 R361H cells pre-treated with compound. In short, it runs like this: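 […] cells in 6-well plates co-transfected with SBE4-Luc (1 μg) and Renilla (0.1 μg) plasmids. After 24 h, cells pretreated 6 h with test compound, then stimulated with TGF-β for 18 h. Dual-Glo read-out as Firefly/Renilla ratio, expressed as TGF-β-induced fold-of-change; assays repeated three times.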
A general note: In a reporter assay the amount or activity of a reporter protein is the signal.

The target of a further series is T2, SMAD4^R361H (Homo sapiens, UniProt Q13485, R361H).
T2 sequence (Q13485 1-552 R361H): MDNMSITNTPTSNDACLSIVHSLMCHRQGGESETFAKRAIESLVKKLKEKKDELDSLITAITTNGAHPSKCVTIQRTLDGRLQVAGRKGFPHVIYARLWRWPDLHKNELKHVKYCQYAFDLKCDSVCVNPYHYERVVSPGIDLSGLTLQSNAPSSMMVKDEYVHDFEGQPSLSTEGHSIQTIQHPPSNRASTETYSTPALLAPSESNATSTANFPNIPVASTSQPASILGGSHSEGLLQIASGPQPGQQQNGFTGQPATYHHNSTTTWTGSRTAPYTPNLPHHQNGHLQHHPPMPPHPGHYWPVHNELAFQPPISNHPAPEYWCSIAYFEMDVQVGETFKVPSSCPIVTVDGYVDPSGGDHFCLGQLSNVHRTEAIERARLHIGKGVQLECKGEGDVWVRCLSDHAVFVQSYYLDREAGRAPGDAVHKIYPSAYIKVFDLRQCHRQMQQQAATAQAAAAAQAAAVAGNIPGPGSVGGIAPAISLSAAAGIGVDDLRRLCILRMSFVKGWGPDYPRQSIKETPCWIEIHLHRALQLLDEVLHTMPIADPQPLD
Put plainly: Cycloheximide. It is filed as cell-based. The note with it: RCM-1 cells, CHX chase. In short, it runs like this:
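RCM-1 cells grown 24 h in 24-well plates, then given 100 μg/mL cycloheximide with test compound or DMSO. At each time point cells scraped into 2X SDS sample buffer and boiled 5 min. Run on 10% SDS-PAGE and blotted with anti-SMAD4; SMAD4 densitometry normalized to β-actin. Performed three times.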

A further series concerns the target T3, SMAD4 WT (Homo sapiens, UniProt Q13485).
T3 sequence (Q13485 1-552): T2 sequence (Q13485 1-552 R361H) with H361R
Nature of the series: Cellular thermal shift assay. The series is classed as cell-based. The note with it: HCT116 cells, 10 μM for 8 h, compared with the DMSO control. The method in brief:
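Cells at 60% confluency in 100 mm dishes given 10 μM test compound for 8 h. Pellets in PBS aliquoted and heated at 45~65 °C for 3 min, lysed by three liquid nitrogen/25 °C freeze-thaw cycles, spun 20,000g for 20 min at 4 °C. Soluble SMAD protein western-blotted with actin loading control. Thermal curves from densitometry; mean ± SD, three independent experiments.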

For series [9], the system named is isogenic HCT116 R361H cells. Nature of the series: Transcriptome profiling. The note with it: TGF-β 10 ng/mL, compound 1 μM. The series is classed as cell-based, human.

Molecules are shown by their SMILES. Positions count from the first letter of the chain named.

Sequence of SMAD4^D351H/SMAD3 PPI (Q13485 whole entry D351H): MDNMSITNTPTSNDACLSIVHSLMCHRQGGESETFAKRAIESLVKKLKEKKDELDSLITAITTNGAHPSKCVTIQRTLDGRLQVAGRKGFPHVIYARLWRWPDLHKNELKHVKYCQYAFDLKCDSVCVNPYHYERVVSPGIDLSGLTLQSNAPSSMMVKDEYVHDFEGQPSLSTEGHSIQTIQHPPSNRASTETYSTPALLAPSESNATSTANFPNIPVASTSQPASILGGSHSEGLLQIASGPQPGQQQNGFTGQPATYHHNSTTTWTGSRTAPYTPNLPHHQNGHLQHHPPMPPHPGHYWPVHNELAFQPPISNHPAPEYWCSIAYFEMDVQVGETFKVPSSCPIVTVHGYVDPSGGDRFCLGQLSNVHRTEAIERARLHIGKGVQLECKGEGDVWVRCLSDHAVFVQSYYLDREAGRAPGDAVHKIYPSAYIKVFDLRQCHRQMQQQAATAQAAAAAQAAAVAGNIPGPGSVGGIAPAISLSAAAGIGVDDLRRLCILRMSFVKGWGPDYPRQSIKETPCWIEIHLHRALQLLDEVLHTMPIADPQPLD
Sequence of SMAD4^D351H/SMAD3 PPI (P84022 whole entry partner): as the sequence (P84022 whole entry partner, one chain of several) above
Sequence of SMAD4^R361H interaction with R-SMADs (P84022 whole entry partner, one chain of several): as above

Turning to `COc1ccc2c(c1)c(C1=C(c3c[nH]c4ccccc34)C(=O)NC1=O)cn2CCCN(C)C` [Go-6983], the “colony area in combination with TGF-β” value in series [1] is given as “A similar effect”. For the same compound, the “potentiation effect (ΔTR-FRET) compared with the DMSO control” value on SMAD4^R361H-SMAD3 PPI [2] was more than 40%. In addition, the “SMAD3 level in the D351H GST pull-down complex” value on SMAD4^D351H/SMAD3 PPI was “significantly restored”. Besides, in [3], the “compound-induced TR-FRET signal for SMAD4^R361H with SMAD3 compared with other R-SMADs” value is recorded as “significantly higher”.

As to `Cn1cc(C2=C(c3cn(CCCSC(=N)N)c4ccccc34)C(=O)NC2=O)c2ccccc21` [Ro-31-8220], the “sensitivity to TGF-β-induced G1/S cell-cycle arrest” value in series [4] was “regained sensitivity”. Also, in series [5] (SMAD4 R361H cells, with TGF-β 10 ng/mL, Ro-31-8220 1 μM, Go-6983 10 μM), the “sensitivity to TGF-β-induced growth suppression (cell viability)” value was “restored the sensitivity”. Further, the “growth inhibition, compound alone” value in [5] (SMAD4 WT, null and R361H cells, 1 μM) is reported as “did not result in any significant growth inhibition”. The “amount of SMAD3 in the SMAD4-R361H immune-complex” value on SMAD4^R361H-SMAD3 PPI [6] was “drastically restored”. For the same compound, the “TGF-β-induced expression of p15, p21, N-cadherin and Vimentin proteins” value in series [7] was “significant increase”. In addition, the “colony area in combination with TGF-β” value in series [1] is on record as “significantly decreased colony area”. Also, the “potentiation effect (ΔTR-FRET) compared with the DMSO control” value at SMAD4^R361H-SMAD3 PPI [2] is reported as more than 40%. The “TGF-β-induced SBE-luc activity” value in [8] was “restored to a level similar to that of the WT cells”. Also, on SMAD4^D351H/SMAD3 PPI, the “SMAD3 level in the D351H GST pull-down complex” value was “significantly restored”. In addition, at SMAD4^R361H, the “SMAD4^R361H protein half-life compared with DMSO control” value is on record as “no significant difference”. Further, the “SMAD4^R361H protein half-life” value on SMAD4^R361H (compound-treated) is reported as “about 2 h”. For the same compound, in series [3], the “compound-induced TR-FRET signal for SMAD4^R361H with SMAD3 compared with other R-SMADs” value was “significantly higher”. On SMAD4 WT, the “increase of Tm (ΔTm) of SMAD4 WT” value was “but not WT or SMAD3”. Also, the “response to TGF-β in terms of DEGs” value in series [9] is “reestablished to a similar degree to that of WT cells”.
